In brackets after ≈: the same amount, converted by molar mass.
What was measured:
[1] = tested on: Staphylococcus epidermidis; assay: Antibacterial activity against coagulase-negative Staphylococcus epidermidis 345 assessed as change in MIC by agar dilution method after serial passages in presence of antibiotic relative to control; format: functional
In short: (§1)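 Serial passage under drug. Inoculum was ~1 × 10^6 CFU/ml from overnight MHA growth, in 1 ml MHB at 35°C for 24 h. Drug ranged from 4 log2 steps above to 3 log2 steps below the MIC. […] MIC change is given as log2 steps.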

[2] = tested on: Staphylococcus epidermidis; assay: Antibacterial activity against methicillin-susceptible coagulase-negative Staphylococcus epidermidis 057 after 50 passages by agar dilution method; format: functional
In short: (§2)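 Daily serial passage for up to 50 days at 35°C for 24 h in 1 ml MHB. Each transfer used 10 µl from the tube nearest the MIC (1–2 dilutions below) with the same turbidity as the drug-free control. MICs were measured by agar dilution, with changes given as log2 steps.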

[3] = tested on: Staphylococcus epidermidis; assay: Antibacterial activity against coagulase-negative Staphylococcus epidermidis 225 assessed as change in MIC by agar dilution method after serial passages in presence of antibiotic relative to control; format: functional; in short: as §1
Staphylococcus aureus [4] = assay: Antibacterial activity against methicillin-resistant Staphylococcus aureus ATCC 43300 after 50 passages by agar dilution method; format: functional; conditions: ATCC43300; in short: as §1
[5] = tested on: Staphylococcus epidermidis; assay: Antibacterial activity against methicillin-susceptible coagulase-negative Staphylococcus epidermidis 057 by broth macrodilution method; format: functional
[6] = tested on: Staphylococcus epidermidis; assay: Antibacterial activity against methicillin-susceptible coagulase-negative Staphylococcus epidermidis 051 after 50 passages by agar dilution method; format: functional; in short: as §2
Staphylococcus aureus [7] = assay: Antibacterial activity against Tmp-susceptible Staphylococcus aureus by agar dilution method; format: functional
In short: (§3)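 MICs by agar dilution on Mueller-Hinton agar following CLSI guidelines. S. aureus ATCC 29213 and E. faecalis ATCC 29212 were run as quality controls with each set, and test-strain MICs were kept only if control MICs fell within acceptable ranges.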

[8] = tested on: Staphylococcus epidermidis; assay: Antibacterial activity against methicillin-resistant, vancomycin-intermediate coagulase-negative Staphylococcus epidermidis 225 by agar dilution method; format: functional
In short: (§4)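 Agar dilution on Mueller-Hinton agar per CLSI guidelines. S. aureus ATCC 29213 and E. faecalis ATCC 29212 were run with each set, and test MICs were accepted only when the control strains fell within acceptable ranges.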

[9] = tested on: Staphylococcus epidermidis; assay: Antibacterial activity against coagulase-negative Staphylococcus epidermidis 051 assessed as change in MIC by agar dilution method after serial passages in presence of antibiotic relative to control; format: functional; in short: as §1
Staphylococcus aureus [10] = assay: Antibacterial activity against Staphylococcus aureus ATCC 29213 assessed as change in MIC by agar odilution method after serial passages in presence of antibiotic relative to control; format: functional, ATCC29213; in short: as §1
[11] = tested on: Staphylococcus epidermidis; assay: Antibacterial activity against coagulase-negative Staphylococcus epidermidis 051 after 50 passages by agar dilution method; format: functional; in short: as §1
Staphylococcus aureus [12] = assay: Antibacterial activity against Tmp-resistant Staphylococcus aureus by agar dilution method; format: functional; in short: as §3
[13] = tested on: Staphylococcus epidermidis; assay: Antibacterial activity against methicillin-resistant, Linezolid non-susceptible coagulase-negative Staphylococcus epidermidis 345 by agar dilution method; format: functional
[14] = tested on: Staphylococcus epidermidis; assay: Antibacterial activity against methicillin-resistant, Linezolid non-susceptible coagulase-negative Staphylococcus epidermidis 345 after 50 passages by agar dilution method; format: functional; in short: as §2
Staphylococcus aureus [15] = assay: Antibacterial activity against methicillin-resistant and vancomycin-resistant Staphylococcus aureus VRS1 by agar dilution method; format: functional; in short: as §4
[16] = tested on: Staphylococcus epidermidis; assay: Antibacterial activity against coagulase-negative Staphylococcus epidermidis 057 assessed as change in MIC by agar dilution method after serial passages in presence of antibiotic relative to control; format: functional; in short: as §1
[17] = tested on: Staphylococcus epidermidis; assay: Antibacterial activity against coagulase-negative Staphylococcus epidermidis 051 assessed as change in MIC by agar dilution method after serial passages in the absence of antibiotic relative to control; format: functional
In short: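 After drug-selective serial passage, selected clones were passaged 10 times in antibiotic-free MHB. MICs were then redetermined, and the change is expressed as log2 dilution steps.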

[18] = tested on: Staphylococcus epidermidis; assay: Antibacterial activity against methicillin-susceptible coagulase-negative Staphylococcus epidermidis 051 by broth macrodilution method; format: functional
Staphylococcus aureus [19] = assay: Antibacterial activity against methicillin-resistant Staphylococcus aureus by agar dilution method; format: functional; in short: as §4
[20] = tested on: Staphylococcus epidermidis; assay: Antibacterial activity against coagulase-negative Staphylococcus epidermidis 345 after 50 passages by agar dilution method; format: functional; in short: as §1
Staphylococcus aureus [21] = assay: Antibacterial activity against Staphylococcus aureus 505 assessed as change in MIC by agar dilution method after serial passages in presence of antibiotic relative to control; format: functional; in short: as §1
Staphylococcus aureus [22] = assay: Antibacterial activity against Staphylococcus aureus 145
Staphylococcus aureus [23] = assay: Antibacterial activity against methicillin-resistant Staphylococcus aureus 145 after 37 passages by agar dilution method; format: functional; in short: as §1
Staphylococcus aureus [24] = assay: Antibacterial activity against methicillin-resistant Staphylococcus aureus 145 by broth macrodilution method; format: functional
Staphylococcus aureus [25] = assay: Antibacterial activity against vancomycin-resistant Staphylococcus aureus VRS1 after 15 passages by agar dilution method; format: functional
In short: (§5)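 Daily serial passage for up to 50 days at 35°C for 24 h in 1 ml MHB. […] Each transfer used 10 µl from the tube nearest the MIC (1–2 dilutions below) with the same turbidity as the drug-free control. […] MICs were measured by agar dilution, with changes given as log2 steps.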

[26] = tested on: Staphylococcus epidermidis; assay: Antibacterial activity against methicillin-resistant coagulase-negative Staphylococcus epidermidis 225 by broth macrodilution method; format: functional
Staphylococcus aureus [27] = assay: Antibacterial activity against methicillin-resistant and vancomycin-resistant Staphylococcus aureus VRS1 after 15 passages by agar dilution method; format: functional; in short: as §5
[28] = tested on: Staphylococcus epidermidis; assay: Antibacterial activity against coagulase-negative Staphylococcus epidermidis 225 after 50 passages by agar dilution method; format: functional; in short: as §1
Staphylococcus aureus [29] = assay: Antibacterial activity against methicillin-susceptible, vancomycin-intermediate Staphylococcus aureus 505 after 50 passages by agar dilution method; format: functional; in short: as §5
Staphylococcus aureus [30] = assay: Antibacterial activity against Staphylococcus aureus 145 assessed as change in MIC by agar dilution method after serial passages in presence of antibiotic relative to control; format: functional; in short: as §1
[31] = tested on: Staphylococcus epidermidis; assay: Antibacterial activity against coagulase-negative Staphylococcus epidermidis 225 after 38 passages by agar dilution method; format: functional; in short: as §1
[32] = tested on: Staphylococcus epidermidis; assay: Antibacterial activity against coagulase-negative Staphylococcus epidermidis 057 after 15 passages by agar dilution method; format: functional; in short: as §1
[33] = tested on: Staphylococcus epidermidis; assay: Antibacterial activity against methicillin-susceptible coagulase-negative Staphylococcus epidermidis 057 after 15 passages by agar dilution method; format: functional; in short: as §5
[34] = tested on: Staphylococcus epidermidis; assay: Antibacterial activity against coagulase-negative Staphylococcus epidermidis 345 after 33 passages by agar dilution method; format: functional; in short: as §1
[35] = tested on: Staphylococcus epidermidis; assay: Antibacterial activity against methicillin-susceptible coagulase-negative Staphylococcus epidermidis 051 after 38 passages by agar dilution method; format: functional; in short: as §5
Staphylococcus aureus [36] = assay: Antibacterial activity against methicillin-resistant and vancomycin-resistant Staphylococcus aureus VRS1 after 25 passages by agar dilution method; format: functional; in short: as §5
[37] = tested on: Staphylococcus epidermidis; assay: Antibacterial activity against coagulase-negative Staphylococcus epidermidis 225 after 36 passages by agar dilution method; format: functional; in short: as §1
[38] = tested on: Staphylococcus epidermidis; assay: Antibacterial activity against methicillin-resistant, vancomycin-intermediate coagulase-negative Staphylococcus epidermidis 225 after 36 passages by agar dilution method; format: functional; in short: as §5
Staphylococcus aureus [39] = assay: Antibacterial activity against Staphylococcus aureus 145 after 50 passages by agar dilution method; format: functional; in short: as §1
Staphylococcus aureus [40] = assay: Antibacterial activity against methicillin-resistant Staphylococcus aureus 145 after 50 passages by agar dilution method; format: functional; in short: as §1
[41] = tested on: Staphylococcus epidermidis; assay: Antibacterial activity against methicillin-susceptible coagulase-negative Staphylococcus epidermidis 057 after 23 passages by agar dilution method; format: functional; in short: as §5

| Structure (SMILES) | fold change (FC) [1] | fold change (FC) [3] | MIC (Staphylococcus aureus [4]) [µg/mL] | MIC [5] [µg/mL] | MIC50 (Staphylococcus aureus [7]) [µg/mL] | MIC90 (Staphylococcus aureus [7]) [µg/mL] | MIC [8] [µg/mL] | fold change (FC) [9] | fold change (FC) (Staphylococcus aureus [10]) | MIC50 (Staphylococcus aureus [12]) [µg/mL] | MIC90 (Staphylococcus aureus [12]) [µg/mL] | MIC [13] [µg/mL] | MIC (Staphylococcus aureus [15]) [µg/mL] | fold change (FC) [16] | fold change (FC) [17] | MIC [18] [µg/mL] | MIC50 (Staphylococcus aureus [19]) [µg/mL] | MIC90 (Staphylococcus aureus [19]) [µg/mL] | fold change (FC) (Staphylococcus aureus [21]) | MIC (Staphylococcus aureus [22]) [µg/mL] | further results |
| --- | --- | --- | --- | --- | --- | --- | --- | --- | --- | --- | --- | --- | --- | --- | --- | --- | --- | --- | --- | --- | --- |
| COc1ncc(C2c3ccccc3C=NN2C(=O)/C=C/c2cc(Cc3cnc(N)nc3N)cc(OC)c2OC)cn1 (stereo unspecified) | 7 | 9 | 4 (≈ 7.24 µM) | 8 (≈ 14.5 µM) | 0.03 (≈ 0.0543 µM) | 0.03 (≈ 0.0543 µM) | 0.25 (≈ 0.452 µM) | 8 | 8 | 0.25 (≈ 0.452 µM) | 0.5 (≈ 0.905 µM) | 0.125 (≈ 0.226 µM) | 0.5 (≈ 0.905 µM) | 4 | -2 | 0.125 (≈ 0.226 µM) | 0.03 (≈ 0.0543 µM) | 0.25 (≈ 0.452 µM) | 6 | 0.5 (≈ 0.905 µM) | MIC [2]: 128 µg/mL (≈ 232 µM); MIC [6]: 64 µg/mL (≈ 116 µM); MIC [11]: 64 µg/mL (≈ 116 µM); MIC [14]: 16 µg/mL (≈ 29 µM); MIC [20]: 16 µg/mL (≈ 29 µM); MIC (Staphylococcus aureus [23]): > 128 µg/mL; MIC (Staphylococcus aureus [24]): 0.25 µg/mL (≈ 0.452 µM); MIC (Staphylococcus aureus [25]): > 128 µg/mL; MIC [26]: 0.25 µg/mL (≈ 0.452 µM); MIC (Staphylococcus aureus [27]): > 128 µg/mL; MIC [28]: 128 µg/mL (≈ 232 µM); MIC (Staphylococcus aureus [29]): 1 µg/mL (≈ 1.81 µM); fold change (FC) (Staphylococcus aureus [30]): 9 |
| COc1cc(Cc2cnc(N)nc2N)cc(/C=C/C(=O)N2N=Cc3ccccc3C2c2cnc(N(C)C)nc2)c1OC (stereo unspecified) | 12 | 10 | 1 (≈ 1.77 µM) | 4 (≈ 7.07 µM) | 0.03 (≈ 0.053 µM) | 0.03 (≈ 0.053 µM) | 0.25 (≈ 0.442 µM) | 11 | 3 | 0.25 (≈ 0.442 µM) | 0.5 (≈ 0.884 µM) | 0.06 (≈ 0.106 µM) | 0.25 (≈ 0.442 µM) | 5 | -6 | 0.125 (≈ 0.221 µM) | 0.03 (≈ 0.053 µM) | 0.125 (≈ 0.221 µM) | 8 | 0.25 (≈ 0.442 µM) | MIC [31]: > 128 µg/mL; MIC [32]: > 128 µg/mL; MIC [33]: > 128 µg/mL; MIC (Staphylococcus aureus [24]): 0.25 µg/mL (≈ 0.442 µM); MIC [34]: > 128 µg/mL; MIC [35]: > 128 µg/mL; MIC [26]: 0.125 µg/mL (≈ 0.221 µM); MIC (Staphylococcus aureus [29]): 8 µg/mL (≈ 14.1 µM); fold change (FC) (Staphylococcus aureus [30]): 10 |
| COc1cc(Cc2cnc(N)nc2N)cc(/C=C/C(=O)N2N=Cc3ccccc3C2c2cnc(N3CCOCC3)nc2)c1OC (stereo unspecified) | 6 | 10 | 2 (≈ 3.29 µM) | 4 (≈ 6.58 µM) | 0.03 (≈ 0.0494 µM) | 0.06 (≈ 0.0987 µM) | 0.25 (≈ 0.411 µM) | 7 | 4 | 0.25 (≈ 0.411 µM) | 0.5 (≈ 0.823 µM) | 0.06 (≈ 0.0987 µM) | 1 (≈ 1.65 µM) | 5 | -6 | 0.25 (≈ 0.411 µM) | 0.03 (≈ 0.0494 µM) | 0.25 (≈ 0.411 µM) | 6 | 0.25 (≈ 0.411 µM) | MIC (Staphylococcus aureus [36]): > 128 µg/mL; MIC [37]: > 128 µg/mL; MIC [38]: > 128 µg/mL; MIC [6]: 64 µg/mL (≈ 105 µM); MIC [11]: 64 µg/mL (≈ 105 µM); MIC [14]: 4 µg/mL (≈ 6.58 µM); MIC [20]: 4 µg/mL (≈ 6.58 µM); MIC (Staphylococcus aureus [39]): 128 µg/mL (≈ 211 µM); MIC (Staphylococcus aureus [24]): 0.25 µg/mL (≈ 0.411 µM); MIC (Staphylococcus aureus [40]): 128 µg/mL (≈ 211 µM); MIC [26]: 0.25 µg/mL (≈ 0.411 µM); MIC (Staphylococcus aureus [29]): 2 µg/mL (≈ 3.29 µM); fold change (FC) (Staphylococcus aureus [30]): 9; MIC [41]: > 128 µg/mL |

— ChEMBL document CHEMBL1649147, “Antistaphylococcal activity of dihydrophthalazine antifolates, a family of novel antibacterial drugs” (2009)
